Reference: ChEMBL document CHEMBL1132373, “Synthesis, opioid receptor binding, and biological activities of naltrexone-derived pyrido- and pyrimidomorphinans” (J Med Chem, 1999)

Tests used:
[1] = target: Kappa-type opioid receptor (Cavia porcellus, UniProt P41144); experiment: Binding affinity for Opioid receptor kappa 1 was determined by inhibition of binding of [3H]U-69593 (1.2-2.2 nM) to guinea pig brain membranes; set-up: species or system Membrane
How it was run: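 Guinea pig brain membranes prepared daily, washed twice at 30000g. [3H]U69,593 (2 nM) incubated 2 h at 25 °C in 50 mM Tris-HCl pH 7.4 with 1 µg/mL captopril and protease inhibitors. Nonspecific binding with 1 µM U69,593. 8-10 drug concentrations, twice; Ki = IC50/(1+[L]/Kd).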

[2] = target: Opioid receptors; mu & delta (Rattus norvegicus) (UniProt P33533+P33535); experiment: Selectivity ratio of binding affinity towards mu to delta receptors of rat brain membranes; assay type: cell membranes; settings: Membrane
Chain of Opioid receptors; mu & delta (Rattus norvegicus) (P33533 whole entry, looked up): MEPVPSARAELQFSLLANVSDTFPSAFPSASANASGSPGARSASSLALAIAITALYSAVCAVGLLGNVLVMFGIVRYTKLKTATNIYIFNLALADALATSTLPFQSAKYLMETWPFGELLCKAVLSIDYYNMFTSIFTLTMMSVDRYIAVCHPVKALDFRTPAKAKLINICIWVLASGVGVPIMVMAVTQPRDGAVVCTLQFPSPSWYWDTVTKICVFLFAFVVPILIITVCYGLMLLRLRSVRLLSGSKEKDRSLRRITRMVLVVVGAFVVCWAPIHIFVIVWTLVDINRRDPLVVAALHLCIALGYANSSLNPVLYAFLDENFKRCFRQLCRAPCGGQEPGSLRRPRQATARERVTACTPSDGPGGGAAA
Chain of Opioid receptors; mu & delta (Rattus norvegicus) (P33535 whole entry, looked up): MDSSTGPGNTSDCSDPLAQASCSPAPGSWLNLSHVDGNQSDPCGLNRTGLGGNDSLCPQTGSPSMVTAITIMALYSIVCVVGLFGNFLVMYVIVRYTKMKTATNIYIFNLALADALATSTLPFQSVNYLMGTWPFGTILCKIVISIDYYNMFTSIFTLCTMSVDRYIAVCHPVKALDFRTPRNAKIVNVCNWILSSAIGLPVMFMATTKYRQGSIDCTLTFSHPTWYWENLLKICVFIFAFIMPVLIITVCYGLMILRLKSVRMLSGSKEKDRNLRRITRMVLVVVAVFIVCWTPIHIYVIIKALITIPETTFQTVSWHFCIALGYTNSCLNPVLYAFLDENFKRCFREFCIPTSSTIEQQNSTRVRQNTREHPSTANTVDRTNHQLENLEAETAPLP

[3] = target: Delta-type opioid receptor (Rattus norvegicus, UniProt P33533); experiment: Binding affinity for Opioid receptor delta 1 was determined by inhibition of binding of [3H]DADLE (1.3-2.0 nM) to rat brain membranes; assay type: cell membranes, Membrane
Chain of Delta-type opioid receptor (Rattus norvegicus, UniProt P33533) (P33533 whole entry): as the sequence (P33533 whole entry, looked up) above
How it was run: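 Rat brain membranes prepared daily (homogenised in ice-cold 10 mM Tris-HCl pH 7.0, centrifuged twice at 30000g). [3H]DADLE (2 nM) incubated 2 h at 25 °C in 50 mM Tris-HCl pH 7.4 with 100 mM choline chloride, 3 mM MnCl2, 100 nM DAMGO blocking mu sites, protease inhibitors. Nonspecific: 20 µM levallorphan. 8-10 drug concentrations, duplicate; Ki = IC50/(1+[L]/Kd).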

Cavia porcellus [4] = organism: Cavia porcellus; experiment: Selectivity ratio of binding affinity towards kappa of guinea pig brain membrane to delta receptors of rat brain membranes; assay type: cell membranes
Mu-type opioid receptor = Mu-type opioid receptor (Rattus norvegicus, UniProt P33535); experiment: Binding affinity for Opioid receptor mu 1 was determined by inhibition of binding of [3H]DAMGO (1.4-3 nM) to rat brain membranes; assay type: cell membranes, Membrane
Chain of Mu-type opioid receptor (P33535 whole entry): as the sequence (P33535 whole entry, looked up) above
How it was run: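 Rat brain membranes prepared daily, washed twice at 30000g. Labelled with [3H]DAMGO (1-3 nM), 2 h at 25 °C in 50 mM Tris-HCl pH 7.4 plus protease inhibitor cocktail. Nonspecific binding with 20 µM levallorphan. Test drug at 8-10 concentrations, run twice; Ki from IC50 via Ki = IC50/(1+[L]/Kd).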

[5] = target: Delta-type opioid receptor (Mus musculus) (UniProt P32300); experiment: (§1) Antagonist potency measured as Ke = [antagonist]/(IC50 ratio-1) against delta opioid receptor from mouse vas deferens (MVD) using DPDPE; assay type: functional
Chain of Delta-type opioid receptor (Mus musculus) (P32300 whole entry): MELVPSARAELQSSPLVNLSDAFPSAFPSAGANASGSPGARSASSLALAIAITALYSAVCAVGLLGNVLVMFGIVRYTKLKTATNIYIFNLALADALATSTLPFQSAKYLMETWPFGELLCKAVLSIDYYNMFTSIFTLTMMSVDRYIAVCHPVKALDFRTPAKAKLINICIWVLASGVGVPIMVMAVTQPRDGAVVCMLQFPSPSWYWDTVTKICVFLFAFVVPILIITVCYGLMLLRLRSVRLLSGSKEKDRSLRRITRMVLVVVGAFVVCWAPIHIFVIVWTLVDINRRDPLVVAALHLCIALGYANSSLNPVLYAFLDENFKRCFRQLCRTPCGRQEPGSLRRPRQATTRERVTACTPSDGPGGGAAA
How it was run: (§2)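 Vas deferens from male ICR mice (25-40 g) in 37 °C oxygenated magnesium-free Krebs, 0.5 g tension, field-stimulated 0.1 Hz, 2-ms pulses. Compound 1 µM for 30 min, washout 30 min, cumulative DPDPE curve repeated. Ke = [antagonist]/(IC50 ratio - 1); IC50 from 2-4 tissues, n ≥ 3, nonlinear least squares.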

[6] = target: Delta-type opioid receptor (Mus musculus) (UniProt P32300); experiment: Antagonist potency against delta opioid receptor in mouse vas deferens (MVD) using DPDPE; assay type: functional, tissue-based; how it was run: as §2
Mus musculus = organism: Mus musculus; experiment: Inhibition of contraction (agonistic activity) of mouse vas deferens (MVD) at 1 uM concentration.; assay type: functional
[7] = target: Mu-type opioid receptor (Cavia porcellus) (UniProt P97266); experiment: Opioid antagonist potency against […] mu-opioid receptor from guinea pig ileum(GPI).; assay type: functional, tissue-based
Chain of Mu-type opioid receptor (Cavia porcellus) (P97266 whole entry): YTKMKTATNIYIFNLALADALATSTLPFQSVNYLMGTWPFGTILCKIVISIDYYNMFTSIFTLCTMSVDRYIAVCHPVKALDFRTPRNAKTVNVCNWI
How it was run: (§3)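 Longitudinal muscle-myenteric plexus strips from male Hartley guinea pigs (250-500 g), 37 °C oxygenated Krebs, 1 g tension, 0.1 Hz, 0.4 ms pulses. Preincubated 30 min with 1 µM compound, washed 30 min, cumulative PL-017 curve repeated. Ke = [antagonist]/(IC50 ratio - 1); IC50 from 2-4 tissues.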

Cavia porcellus [8] = organism: Cavia porcellus; experiment: Inhibition of contraction (agonistic activity) of guinea pig ileum(GPI) at 1 uM concentration.; assay type: functional
How it was run: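 Guinea pig ileum longitudinal muscle strips, 37 °C oxygenated Krebs, 1 g tension, 0.1 Hz, 0.4 ms pulses, supramaximal voltage.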

[9] = target: Mu-type opioid receptor (Cavia porcellus) (UniProt P97266); experiment: Antagonist potency against mu opioid receptor in guinea pig ileum (GPI) using […]; assay type: functional, tissue-based; how it was run: as §3
Cavia porcellus [10] = organism: Cavia porcellus; experiment: Selectivity ratio of binding affinity towards mu of […] preparations; assay type: tissue-based
[11] = target: Delta-type opioid receptor (Mus musculus) (UniProt P32300)
[12] = target: Delta-type opioid receptor (Mus musculus, UniProt P32300); experiment: as §1; assay type: functional; how it was run: as §2
Chain of Delta-type opioid receptor (Mus musculus, UniProt P32300) (P32300 whole entry): as the sequence (P32300 whole entry) above

Chain of Kappa-type opioid receptor (P41144 whole entry): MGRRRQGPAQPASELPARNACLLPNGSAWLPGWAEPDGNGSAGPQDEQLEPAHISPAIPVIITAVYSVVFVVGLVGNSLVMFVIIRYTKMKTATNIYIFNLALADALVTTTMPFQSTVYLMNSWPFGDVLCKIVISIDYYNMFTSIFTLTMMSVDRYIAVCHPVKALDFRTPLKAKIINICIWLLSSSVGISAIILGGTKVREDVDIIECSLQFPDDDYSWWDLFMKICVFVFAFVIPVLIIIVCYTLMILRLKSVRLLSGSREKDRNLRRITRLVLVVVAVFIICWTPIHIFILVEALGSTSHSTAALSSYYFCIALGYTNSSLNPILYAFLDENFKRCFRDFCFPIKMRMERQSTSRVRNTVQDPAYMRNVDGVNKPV

Row | SMILES | Ki [1] [nM] | Selectivity ratio [2] | Ki [3] [nM] | Selectivity ratio (Cavia porcellus [4]) | Ki (Mu-type opioid receptor) [nM] | Ke [5] [nM] | IC50 ratio [6] | IC50 (Mus musculus; Mus musculus) [nM] | Ke [7] [nM] | Percent inhibition of contraction at 1 uM (Mus musculus) [%] | Percent inhibition of contraction at 1 uM (Cavia porcellus [8]) [%] | IC50 (Cavia porcellus [8]; Cavia porcellus, Ileum) [nM] | IC50 ratio [9] | Selectivity ratio (Cavia porcellus [10]) | Ke [11] [nM] | inhibition at 1 µM (Mus musculus) [%] | inhibition at 1 µM (Cavia porcellus [8]) [%] | Ki [12] [nM] | IC50 (Mus musculus) [%] | IC50 (Cavia porcellus [8]) [%]
1 | Cc1nc(-c2ccccc2)c2c(n1)C1Oc3c(O)ccc4c3[C@@]13CCN(CC1CC1)[C@H](C4)[C@]3(O)C2 (some centres undefined) | 565 | 0.8 | 325 | 1.7 | 254 | – | – | – | – | – | – | – | – | – | – | – | – | – | – | –
2 | Cc1ncc2c(n1)[C@@H]1Oc3c(O)ccc4c3[C@@]13CCN(CC1CC1)[C@H](C4)[C@]3(O)C2 | 25 | 0.3 | 22.7 | 1.1 | 6 | 150 | 7.6 | 3 | – | – | – | – | – | – | – | – | – | – | – | –
3 | Oc1ccc2c3c1O[C@H]1c4[nH]c5ccccc5c4C[C@@]4(O)[C@@H](C2)N(CC2CC2)CC[C@]314 [NALTRINDOLE] | – | – | – | – | – | – | – | – | 43 | 16 | 18 | – | – | – | – | – | – | – | – | –
4 | Cc1cc(-c2ccccc2)c2c(n1)C1Oc3c(O)ccc4c3[C@@]13CCN(CC1CC1)[C@H](C4)[C@]3(O)C2 (some centres undefined) | 677 | 1.2 | 125 | 5.4 | 154 | – | – | 1.2 | – | – | – | 5.4 | – | – | – | – | – | – | – | –
5 | Oc1ccc2c3c1O[C@H]1c4nc(-c5ccccc5)ccc4C[C@@]4(O)[C@@H](C2)N(CC2CC2)CC[C@]314 | 18.4 | 6.3 | 1.76 | 10 | 11 | 25 | 41.1 | – | 88 | – | – | – | 12.4 | 3.5 | – | – | – | – | – | –
6 | Oc1ccc2c3c1O[C@H]1c4nc(-c5ccccc5)nc(-c5ccccc5)c4C[C@@]4(O)[C@@H](C2)N(CC2CC2)CC[C@]314 | 2540 | 3.4 | 344 | 7.4 | 1170 | 150 | 7.63 | – | 560 | – | – | – | 2.8 | 3.7 | – | – | – | – | – | –
7 | Oc1ccc2c3c1O[C@H]1c4ncccc4C[C@@]4(O)[C@@H](C2)N(CC2CC2)CC[C@]314 | 8.8 | 1.9 | 0.78 | 11 | 1.5 | – | – | – | – | – | – | – | 7.08 | 4.4 | 37 | 0 | 0 | – | – | –
8 | Oc1ccc2c3c1O[C@H]1c4ncc(-c5ccccc5)cc4C[C@@]4(O)[C@@H](C2)N(CC2CC2)CC[C@]314 | 17.6 | 16 | 0.87 | 20 | 13.5 | – | 249 | – | – | 4.7 | – | – | 24.6 | 12 | – | – | – | 3.4 | – | –
9 | Oc1ccc2c3c1O[C@H]1c4ncc(-c5ccc(Cl)cc5)cc4C[C@@]4(O)[C@@H](C2)N(CC2CC2)CC[C@]314 | – | – | – | – | – | – | – | – | – | 21 | – | 163 | – | – | – | – | – | – | – | –
10 | Oc1ccc2c3c1O[C@H]1c4nc(-c5ccccc5)ncc4C[C@@]4(O)[C@@H](C2)N(CC2CC2)CC[C@]314 | 11 | 1.4 | 16 | 0.7 | 22 | 75 | 14.3 | – | 30 | – | – | 4 | 34.1 | 0.4 | – | – | – | – | – | –
11 | Oc1ccc2c3c1O[C@H]1c4nc(-c5ccccc5)cc(-c5ccccc5)c4C[C@@]4(O)[C@@H](C2)N(CC2CC2)CC[C@]314 | 2120 | 7.6 | 86 | 25 | 652 | 49 | 21.2 | – | – | – | – | – | – | – | – | – | – | – | – | –
12 | Oc1ccc2c3c1O[C@H]1c4nc(Cc5ccccc5)nc(-c5ccccc5)c4C[C@@]4(O)[C@@H](C2)N(CC2CC2)CC[C@]314 | 1270 | 2.3 | 100 | 13 | 233 | 260 | 4.8 | – | 44 | – | – | – | 23.8 | 0.17 | – | – | – | – | 11.7 | 14
13 | Oc1ccc2c3c1OC1c4nccc(-c5ccccc5)c4C[C@@]4(O)[C@@H](C2)N(CC2CC2)CC[C@]314 (some centres undefined) | 264 | 2.6 | 73 | 3.6 | 191 | 51 | 20.5 | – | 190 | 31 | 14.8 | – | 6.21 | 3.7 | – | – | – | – | – | –
14 | Oc1ccc2c3c1O[C@H]1c4ncnc(-c5ccccc5)c4C[C@@]4(O)[C@@H](C2)N(CC2CC2)CC[C@]314 | 216 | 1.5 | 230 | 0.9 | 348 | 300 | 4.3 | – | 204 | 15.4 | 17 | – | 5.9 | 0.7 | – | – | – | – | – | –
15 | Oc1ccc2c3c1O[C@H]1c4nc5ccccc5c(-c5ccccc5)c4C[C@@]4(O)[C@@H](C2)N(CC2CC2)CC[C@]314 | 272 | 4.2 | 73 | 3.7 | 308 | – | – | – | – | – | – | – | – | – | – | – | – | – | – | –
16 | Oc1ccc2c3c1O[C@H]1c4ncncc4C[C@@]4(O)[C@@H](C2)N(CC2CC2)CC[C@]314 | 6.24 | 1.2 | 3.5 | 1.8 | 4.15 | 75 | 14.4 | – | 150 | – | – | – | 7.52 | 2 | – | – | – | – | – | –
